# Source: paper PMC3448169 (mBio, 2012)
# “Also recorded” adds a separate entry of the source. Ends that are not written are not given here. * marks the point of attachment. Biotin = O=C1N[C@H]2[C@H](CS[C@H]2CCCCC(=O)*)N1; Ahx = NCCCCCC(=O)O
# B1: RH4 C-terminal cytoplasmic tail peptide (peptide)
# peptide: {Biotin-Ahx}-EDEVEDEVEDEDENENEVENENEDFNDI
# B2: rabbit muscle aldolase (enzyme, UniProt P00883 1-364, looked up)
# chain: MPHSHPALTPEQKKELSDIAHRIVAPGKGILAADESTGSIAKRLQSIGTENTEENRRFYRQLLLTADDRVNPCIGGVILFHETLYQKADDGRPFPQVIKSKGGVVGIKVDKGVVPLAGTNGETTTQGLDGLSERCAQYKKDGADFAKWRCVLKIGEHTPSALAIMENANVLARYASICQQNGIVPIVEPEILPDGDHDLKRCQYVTEKVLAAVYKALSDHHIYLEGTLLKPNMVTPGHACTQKYSHEEIAMATVTALRRTVPPAVTGVTFLSGGQSEEEASINLNAINKCPLLKPWALTFSYGRALQASALKAWGGKKENLKAAQEEYVKRALANSLACQGKYTPSGQAGAAASESLFISNHAY
# B3: RH1 C-terminal cytoplasmic tail peptide (peptide)
# peptide: {Biotin-Ahx}-KQEDKEQEKQQQNDFVCDNNKMDDKSTQKYGRNQEEVMEISFDNDYI
# Key:
# [1] = molecular target: BAEBL (EBA140) C-terminal cytoplasmic tail peptide (Plasmodium falciparum); experiment: SPR
# [2] = tested on: yeast GAPDH; experiment: GAPDH pulldown assay with biotinylated peptides on streptavidin-agarose beads; format: binding; details: pulldown competition, 10 mM NADH
# In short: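 Test peptides carried an N-terminal biotin–Ahx linker, were dissolved in 20 mM Tris-HCl pH 8.0 at 0.5 mg/ml, and were bound to streptavidin-agarose for 1 h at RT, then washed. After four washes, bound protein was boiled in reducing LDS buffer and run on 4–12% bis-Tris gels.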
# [3] = molecular target: T1, rabbit muscle aldolase (Oryctolagus cuniculus, UniProt P00883); experiment: SPR analysis of aldolase binding to immobilized peptides; details: SPR sensorgrams, aldolase 50 to 800 nM
# T1 sequence (P00883 1-364): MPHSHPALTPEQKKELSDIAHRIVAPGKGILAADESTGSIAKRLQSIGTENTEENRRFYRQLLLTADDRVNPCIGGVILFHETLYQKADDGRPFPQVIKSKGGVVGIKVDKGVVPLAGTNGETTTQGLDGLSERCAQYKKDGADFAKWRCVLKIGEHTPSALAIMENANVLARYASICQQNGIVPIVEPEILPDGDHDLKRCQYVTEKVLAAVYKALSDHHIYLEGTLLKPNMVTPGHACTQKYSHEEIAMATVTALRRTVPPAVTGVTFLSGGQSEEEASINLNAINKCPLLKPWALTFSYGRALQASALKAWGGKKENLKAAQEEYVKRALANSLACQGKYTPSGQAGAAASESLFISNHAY
# In short: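 CM5 chips at 25°C carried amine-coupled NeutrAvidin with captured biotinylated peptides (0.5 µg/ml). Rabbit muscle aldolase was injected in 10 mM HEPES pH 7.5/100 mM KCl/0.5 mM EDTA/1 mM MgCl₂/0.2% Tween 20, with F1-6P added in some runs. Flow was 20 µl/min, with 4 min association and 10 min dissociation, and glycine pH 2.5 regeneration. NeutrAvidin-only reference cells were subtracted. ka and kd came from global fits to a 1:1 Langmuir or a two-state model.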
# [4] = tested on: GAPDH; experiment: SPR analysis of GAPDH binding to immobilized peptides; set-up: species or system yeast; details: curves did not fit the 1:1 or the two-state model, no KD determined
# [5] = molecular target: B2; experiment: SPR
# [6] = molecular target: B1; experiment: SPR
# [7] = molecular target: B3; experiment: SPR
molecule,measurement,setting,value
yeast GAPDH (glyceraldehyde-3-phosphate dehydrogenase) (from UniProt P00359 1-332) (enzyme),Kd,[1],461 nM
same,"ka1 (two-state model, step 1)",[1],10200 M^-1 S^-1
same,"kd1 (two-state model, step 1)",[1],0.016 s⁻¹
same,"kd2 (two-state model, step 2)",[1],0.003 s⁻¹
YMFDQQINVVNSDLYSEGIYDDTTTF [JESEBL],GAPDH binding on adding the cofactor NADH,[2],blocked
same,binding to aldolase by SPR (qualitative),[3],not to bind; also recorded: no binding was seen
same,GAPDH binding by SPR (qualitative),[4],demonstrated binding
B1,Kd,[5],47 nM
B2,"ka1 (two-state model, step 1)",[6],16000 M^-1 S^-1
same,"ka2 (two-state model, step 2)",[6],0.012 s⁻¹
same,"kd1 (two-state model, step 1)",[6],0.034 s⁻¹
same,"kd2 (two-state model, step 2)",[6],0.000269 s⁻¹
same,"ka1 (two-state model, step 1)",[7],45400 M^-1 S^-1
same,"ka2 (two-state model, step 2)",[7],0.018 s⁻¹
same,"kd1 (two-state model, step 1)",[7],0.082 s⁻¹
same,"kd2 (two-state model, step 2)",[7],0.000647 s⁻¹
B3,Kd,[5],61 nM
{Biotin-Ahx}-ETLGEEDKDLDEPEQFRLPEENEWN [TRAP (thrombospondin-related anonymous protein) C-terminal cytoplasmic tail peptide],Kd,[5],106 nM
{Biotin-Ahx}-NDHLSNYADKEEIIEIVFDENEEKYF [RH2b C-terminal cytoplasmic tail peptide],Kd,[5],214 nM
same,koff,[5],0.000183 s⁻¹
same,kon,[5],856 M⁻¹ s⁻¹
